The test system of data set [1] is A549. As to the kind of experiment: Induction of apoptosis in human A549 cells assessed as necrotic cells at 0.3 uM incubated for 48 hrs by annexin V-FITC/PI double staining based flow cytometric analysis (reference value: 0%). The format is functional. A general note: Flow cytometry measures light scatter and fluorescence of single cells or particles in a stream.

Data set [2] deals with Bromodomain-containing protein 4 (Homo sapiens, UniProt O60885). As to the kind of experiment: Binding affinity to recombinant human His-tagged BRD4 bromodomain 2 expressed in […] insect cells using biotinylated H4(1 to 21)K5/8/12/16Ac peptide as substrate at 20 uM preincubated for 30 mins followed by substrate addition and measured after 30 mins by Alpha screen assay relative to control. For orientation: Alpha assays give light when donor and acceptor beads are brought close together.

In data set [3] the test system is A549. The experiment in a line: Induction of apoptosis in human A549 cells assessed as early apoptotic cells at 1.0 uM incubated for 48 hrs by annexin V-FITC/PI double staining based flow cytometric analysis (reference value: 1.76%). It is filed as functional.
The nature of data set [4]: MRT (0 to t) in Sprague-Dawley rat at 10 mg/kg, po measured for 0.083 to 24 hrs by LC-MS/MS analysis. The format is ADME, organism-based. The note with it: in vivo.
In the next data set the test system is SGC-7901. As to the kind of experiment: Antiproliferative activity against human SGC7901 cells incubated for 48 hrs by MTT assay. It is filed as functional, cell-based. The note with it: SGC-7901, 48 h. The method in brief:
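Cells kept in DMEM or RPMI 1640 with 10% FBS at 37 °C, 5% CO2. MTT added for 4 h at 37 °C, formazan dissolved in DMSO, OD read at 570 nm. Survival % taken relative to blank and control wells. Triplicate runs; IC50 from curve fit.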

For data set [5], the system named is A549. As to the kind of experiment: Induction of apoptosis in human A549 cells assessed as early apoptotic cells at 3.0 uM incubated for 48 hrs by annexin V-FITC/PI double staining based flow cytometric analysis (reference value: 1.76%). It is filed as functional.
The target of data set [6] is T1, Bromodomain-containing protein 9 (Homo sapiens) (UniProt Q9H8M2).
T1 sequence (whole entry): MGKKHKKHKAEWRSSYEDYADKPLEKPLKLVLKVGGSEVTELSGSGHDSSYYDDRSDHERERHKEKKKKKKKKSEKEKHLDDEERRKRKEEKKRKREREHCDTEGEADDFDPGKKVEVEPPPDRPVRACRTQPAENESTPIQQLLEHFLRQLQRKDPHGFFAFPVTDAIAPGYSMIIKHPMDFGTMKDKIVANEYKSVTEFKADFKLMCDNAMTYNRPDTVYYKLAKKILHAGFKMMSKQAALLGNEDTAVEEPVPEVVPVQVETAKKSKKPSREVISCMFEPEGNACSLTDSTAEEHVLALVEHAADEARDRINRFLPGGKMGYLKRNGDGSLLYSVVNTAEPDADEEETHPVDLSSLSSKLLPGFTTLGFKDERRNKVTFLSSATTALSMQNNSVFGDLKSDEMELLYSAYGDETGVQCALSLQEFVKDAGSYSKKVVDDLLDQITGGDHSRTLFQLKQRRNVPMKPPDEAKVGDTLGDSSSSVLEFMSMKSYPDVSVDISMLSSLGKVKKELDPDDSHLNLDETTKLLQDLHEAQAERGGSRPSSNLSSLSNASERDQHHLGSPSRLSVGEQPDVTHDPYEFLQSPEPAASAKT
The experiment in a line: Binding affinity to BRD9 (unknown origin) at 20 uM by Alpha screen assay relative to control.

Data set [7] concerns A549. As to the kind of experiment: Induction of apoptosis in human A549 cells assessed as viable cells at 1.0 uM incubated for 48 hrs by annexin V-FITC/PI double staining based flow cytometric analysis (reference value: 98.2%). It is filed as functional. The note with it: A549, 48 h, read-out: Activity.
For data set [8], the target named is Bromodomain testis-specific protein (Homo sapiens) (UniProt Q58F21). The experiment in a line: Binding affinity to BRDT bromodomain 2 (unknown origin) at 20 uM by Alpha screen assay relative to control.

Each structure is given as a SMILES string. pIC50: −log10 of the molar value.

Broadly, the MRT last is a mean duration of stay, worked out from the concentration-time curve. A word on the pIC50: it is −log10 of the IC50, conventionally taken in molar units. For `COc1ccc(Cl)cc1S(=O)(=O)Nc1ccc2[nH]c(=O)c3ccccc3c2c1`, the Activity in the data set with A549 [1] was 0.02%; in data set [2], over 70%; with A549 [3], 47.8%; with A549 [5], 68.3%; in [6], over 30%; in [8] it was over 70%. This molecule showed a mean residence time (MRT last) in [4] of 7.52 h. The same molecule had a pIC50 with SGC-7901 of 5.27. Further, the viability at 1 µM in the data set with A549 [7] was determined as 46.1%.

For the origin of these results see ChEMBL document CHEMBL4351018, “Novel phenanthridin-6(5H)-one derivatives as potent and selective BET bromodomain inhibitors: Rational design, synthesis and biological evaluation” (Eur J Med Chem, 2019).
